From ChEMBL document CHEMBL5661979, “Pharmacological inhibition of BMK1 suppresses tumor growth through promyelocytic leukemia protein” (Cancer Cell, 2010) come the findings set out here.

In assay [1] the target is Cyclin-dependent kinase 9 (Homo sapiens, UniProt P50750). As to the kind of experiment: Inhibition of CDK9 in human HeLa cells lysate pre incubated for 15 mins followed by ADP acyl phosphate probe addition and measured after 10 mins by LC-MS/MS analysis. It counts as subcellular. Summed up: (§1)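 KiNativ profiling in HeLa lysate (5 mg/mL total protein). Lysate incubated 15 min with inhibitor at 50, 10, 2, 0.8 or 0 μM. ATP or ADP acylphosphate probe then added (5 μM final) and reacted 10 min. Reaction stopped with urea and analysed by targeted MS, using up to four fragment ions per kinase peptide-probe conjugate. % inhibition taken against untreated lysate. Run in duplicate.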

For assay [2], the target named is T1, Serine/threonine-protein kinase Nek9 (Homo sapiens) (UniProt Q8TD19).
T1 sequence (whole entry): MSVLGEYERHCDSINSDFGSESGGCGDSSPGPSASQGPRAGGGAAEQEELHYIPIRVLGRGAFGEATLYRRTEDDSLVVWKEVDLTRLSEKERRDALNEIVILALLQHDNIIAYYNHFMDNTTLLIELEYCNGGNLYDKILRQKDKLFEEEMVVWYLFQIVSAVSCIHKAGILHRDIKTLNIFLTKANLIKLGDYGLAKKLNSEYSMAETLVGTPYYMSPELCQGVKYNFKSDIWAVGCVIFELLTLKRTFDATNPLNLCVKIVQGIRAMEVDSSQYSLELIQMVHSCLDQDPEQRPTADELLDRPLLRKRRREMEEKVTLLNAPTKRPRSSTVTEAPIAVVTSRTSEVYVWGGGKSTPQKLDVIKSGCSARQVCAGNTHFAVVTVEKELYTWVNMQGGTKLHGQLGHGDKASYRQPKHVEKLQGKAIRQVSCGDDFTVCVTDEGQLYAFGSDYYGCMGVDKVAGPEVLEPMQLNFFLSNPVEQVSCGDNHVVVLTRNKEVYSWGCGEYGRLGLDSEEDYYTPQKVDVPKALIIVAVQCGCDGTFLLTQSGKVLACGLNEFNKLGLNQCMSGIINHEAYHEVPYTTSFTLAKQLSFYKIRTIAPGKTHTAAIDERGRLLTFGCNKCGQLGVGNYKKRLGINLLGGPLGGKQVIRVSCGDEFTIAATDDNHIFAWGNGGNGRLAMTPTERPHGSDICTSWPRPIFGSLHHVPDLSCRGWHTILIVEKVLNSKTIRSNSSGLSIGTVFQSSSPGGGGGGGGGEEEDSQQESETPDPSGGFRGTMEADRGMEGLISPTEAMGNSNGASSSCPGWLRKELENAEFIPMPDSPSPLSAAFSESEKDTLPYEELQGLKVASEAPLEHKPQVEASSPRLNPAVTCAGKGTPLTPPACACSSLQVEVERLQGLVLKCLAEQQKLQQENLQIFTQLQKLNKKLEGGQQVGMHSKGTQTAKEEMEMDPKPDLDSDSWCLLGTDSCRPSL
As to the kind of experiment: Inhibition of NEK9 in human HeLa cells lysate at 10 uM pre incubated for 15 mins followed by ATP acyl phosphate probe addition and measured after 10 mins by LC-MS/MS analysis relative to control. It counts as subcellular. As to conditions: time 25.0 min.

Another assay addresses PKC alpha and beta-2 (Homo sapiens, UniProt P17252+P05771). The assay is described as follows: Inhibition of PKCalpha/beta in human HeLa cells lysate at 50 uM pre incubated for 15 mins followed by ATP acyl phosphate probe addition and measured after 10 mins by LC-MS/MS analysis relative to control. The format is subcellular. To be noted: time 25.0 min.
Assay [3] has as its target T2, Non-receptor tyrosine-protein kinase TNK1 (Homo sapiens) (UniProt Q13470).
T2 sequence (whole entry): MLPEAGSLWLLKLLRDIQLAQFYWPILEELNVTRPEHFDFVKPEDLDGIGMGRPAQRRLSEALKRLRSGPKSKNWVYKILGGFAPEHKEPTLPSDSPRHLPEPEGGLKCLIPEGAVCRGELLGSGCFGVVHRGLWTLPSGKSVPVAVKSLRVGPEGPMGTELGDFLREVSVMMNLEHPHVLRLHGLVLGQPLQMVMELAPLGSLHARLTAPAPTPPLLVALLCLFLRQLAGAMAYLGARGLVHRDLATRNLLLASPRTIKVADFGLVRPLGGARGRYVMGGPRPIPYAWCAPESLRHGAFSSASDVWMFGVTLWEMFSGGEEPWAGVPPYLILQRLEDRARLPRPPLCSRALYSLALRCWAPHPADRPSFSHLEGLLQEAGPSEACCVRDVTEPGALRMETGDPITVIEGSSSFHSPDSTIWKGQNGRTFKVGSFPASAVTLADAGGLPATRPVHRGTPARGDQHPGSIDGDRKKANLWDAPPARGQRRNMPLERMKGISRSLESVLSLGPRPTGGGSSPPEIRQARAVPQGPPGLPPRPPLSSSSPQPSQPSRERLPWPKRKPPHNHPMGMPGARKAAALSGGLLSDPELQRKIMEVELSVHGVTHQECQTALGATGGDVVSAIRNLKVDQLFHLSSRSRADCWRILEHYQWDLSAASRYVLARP
The assay is described as follows: Inhibition of TNK1 (unknown origin) assessed as remaining activity at 10 uM by ATP-competition binding assay relative to control.

Assay [4] deals with Serine/threonine-protein kinase 24 (Homo sapiens, UniProt Q9Y6E0). The assay is described as follows: Inhibition of MST3 in human HeLa cells lysate at 50 uM pre incubated for 15 mins followed by ADP acyl phosphate probe addition and measured after 10 mins by LC-MS/MS analysis relative to control. It counts as subcellular. To be noted: time 25.0 min.
Assay [5] deals with Cyclin-G-associated kinase (Homo sapiens) (UniProt O14976). As to the kind of experiment: Inhibition of GAK (unknown origin) assessed as remaining activity at 10 uM by ATP-competition binding assay relative to control.
For assay [6], the target named is Cyclin-dependent kinase 2 (Homo sapiens, UniProt P24941). As to the kind of experiment: Inhibition of CDK2 in human HeLa cells lysate at 2 uM pre incubated for 15 mins followed by ATP acyl phosphate probe addition and measured after 10 mins by LC-MS/MS analysis relative to control. It counts as subcellular. To be noted: time 25.0 min. A digest of the protocol:
as §1

Assay [7] has as its target Casein kinase I isoform alpha (Homo sapiens, UniProt P48729). As to the kind of experiment: Inhibition of CK1alpha in human HeLa cells lysate at 10 uM pre incubated for 15 mins followed by ATP acyl phosphate probe addition and measured after 10 mins by LC-MS/MS analysis relative to control. The format is subcellular. As to conditions: time 25.0 min.
Assay [8] can be described thus: Inhibition of MAP3K2/MAP3K3 in human HeLa cells lysate at 10 uM pre incubated for 15 mins followed by ADP acyl phosphate probe addition and measured after 10 mins by LC-MS/MS analysis relative to control. As to conditions: 25 min, condition cancer.
The target in assay [9] is Calcium/calmodulin-dependent protein kinase type II subunit gamma (Homo sapiens, UniProt Q13555). As to the kind of experiment: Inhibition of CAMK2g in human HeLa cells lysate at 50 uM pre incubated for 15 mins followed by ATP acyl phosphate probe addition and measured after 10 mins by LC-MS/MS analysis relative to control. It counts as subcellular. As to conditions: time 25.0 min. Summed up: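 KiNativ-type profiling in HeLa lysate (5 mg/mL total protein). Lysate preincubated 15 min with inhibitor at 50, 10, 2, 0.8 or 0 μM, then ATP or ADP acylphosphate probe added (5 μM final) for 10 min. Reaction stopped with urea and analysed by targeted MS, using up to four fragment ions per kinase peptide-probe conjugate. % inhibition calculated against untreated lysate. Duplicate reactions.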
Sequence of Calcium/calmodulin-dependent protein kinase type II subunit gamma (Q13555 whole entry, the tested form may be a part): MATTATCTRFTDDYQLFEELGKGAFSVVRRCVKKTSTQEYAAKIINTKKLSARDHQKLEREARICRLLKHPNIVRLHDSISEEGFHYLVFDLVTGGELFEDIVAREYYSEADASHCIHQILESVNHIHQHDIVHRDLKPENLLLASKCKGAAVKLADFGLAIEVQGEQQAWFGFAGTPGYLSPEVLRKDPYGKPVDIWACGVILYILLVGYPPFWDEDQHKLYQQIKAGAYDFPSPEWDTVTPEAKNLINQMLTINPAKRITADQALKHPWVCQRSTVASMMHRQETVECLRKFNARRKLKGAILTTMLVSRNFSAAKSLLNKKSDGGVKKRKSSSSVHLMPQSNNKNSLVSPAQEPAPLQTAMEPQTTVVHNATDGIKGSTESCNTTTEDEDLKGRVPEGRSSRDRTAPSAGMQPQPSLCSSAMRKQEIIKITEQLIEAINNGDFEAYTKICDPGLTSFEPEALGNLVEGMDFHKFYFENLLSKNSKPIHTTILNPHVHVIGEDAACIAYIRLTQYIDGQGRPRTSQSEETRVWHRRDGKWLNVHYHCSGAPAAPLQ

Sequence of PKC alpha and beta-2 (P05771 whole entry, looked up): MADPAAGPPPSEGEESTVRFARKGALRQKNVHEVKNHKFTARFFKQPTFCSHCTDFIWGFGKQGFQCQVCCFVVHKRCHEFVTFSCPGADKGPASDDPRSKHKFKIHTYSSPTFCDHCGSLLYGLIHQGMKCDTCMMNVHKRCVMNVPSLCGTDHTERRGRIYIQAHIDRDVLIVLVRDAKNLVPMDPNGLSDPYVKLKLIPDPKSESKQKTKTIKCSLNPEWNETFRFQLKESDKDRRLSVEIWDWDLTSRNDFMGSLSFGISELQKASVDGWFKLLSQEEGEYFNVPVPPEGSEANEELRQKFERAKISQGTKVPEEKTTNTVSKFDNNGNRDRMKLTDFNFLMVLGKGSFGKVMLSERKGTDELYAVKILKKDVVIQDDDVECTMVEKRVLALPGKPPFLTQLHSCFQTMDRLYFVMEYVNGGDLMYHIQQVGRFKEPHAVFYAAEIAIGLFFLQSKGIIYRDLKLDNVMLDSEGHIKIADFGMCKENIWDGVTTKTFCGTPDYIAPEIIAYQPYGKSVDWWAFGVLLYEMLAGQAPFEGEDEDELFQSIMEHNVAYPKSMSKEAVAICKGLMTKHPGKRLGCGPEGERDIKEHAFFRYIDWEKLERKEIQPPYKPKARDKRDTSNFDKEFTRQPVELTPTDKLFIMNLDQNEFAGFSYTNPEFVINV
Sequence of Cyclin-dependent kinase 9 (P50750 whole entry, the tested form may be a part): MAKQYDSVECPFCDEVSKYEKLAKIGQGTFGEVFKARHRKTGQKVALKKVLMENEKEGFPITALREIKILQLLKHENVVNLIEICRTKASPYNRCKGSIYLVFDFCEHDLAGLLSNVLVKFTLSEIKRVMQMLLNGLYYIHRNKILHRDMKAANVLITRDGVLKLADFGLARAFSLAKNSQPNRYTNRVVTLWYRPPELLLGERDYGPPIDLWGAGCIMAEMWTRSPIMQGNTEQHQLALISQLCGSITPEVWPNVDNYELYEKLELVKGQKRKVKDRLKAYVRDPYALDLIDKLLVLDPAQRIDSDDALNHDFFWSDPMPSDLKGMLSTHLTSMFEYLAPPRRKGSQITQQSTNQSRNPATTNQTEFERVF
Sequence of Serine/threonine-protein kinase 24 (Q9Y6E0 whole entry, looked up): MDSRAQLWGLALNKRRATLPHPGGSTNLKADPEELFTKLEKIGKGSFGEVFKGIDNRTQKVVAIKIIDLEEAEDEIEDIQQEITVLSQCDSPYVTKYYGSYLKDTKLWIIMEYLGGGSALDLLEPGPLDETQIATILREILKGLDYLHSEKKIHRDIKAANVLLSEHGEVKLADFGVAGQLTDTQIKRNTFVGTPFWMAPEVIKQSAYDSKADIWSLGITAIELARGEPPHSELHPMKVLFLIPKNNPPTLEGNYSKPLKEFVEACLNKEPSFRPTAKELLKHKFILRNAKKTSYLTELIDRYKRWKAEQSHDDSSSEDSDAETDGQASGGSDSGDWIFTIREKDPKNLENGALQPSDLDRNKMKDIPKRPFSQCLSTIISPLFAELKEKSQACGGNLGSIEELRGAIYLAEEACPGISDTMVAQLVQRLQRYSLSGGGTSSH
Sequence of Cyclin-G-associated kinase (Homo sapiens) (O14976 whole entry): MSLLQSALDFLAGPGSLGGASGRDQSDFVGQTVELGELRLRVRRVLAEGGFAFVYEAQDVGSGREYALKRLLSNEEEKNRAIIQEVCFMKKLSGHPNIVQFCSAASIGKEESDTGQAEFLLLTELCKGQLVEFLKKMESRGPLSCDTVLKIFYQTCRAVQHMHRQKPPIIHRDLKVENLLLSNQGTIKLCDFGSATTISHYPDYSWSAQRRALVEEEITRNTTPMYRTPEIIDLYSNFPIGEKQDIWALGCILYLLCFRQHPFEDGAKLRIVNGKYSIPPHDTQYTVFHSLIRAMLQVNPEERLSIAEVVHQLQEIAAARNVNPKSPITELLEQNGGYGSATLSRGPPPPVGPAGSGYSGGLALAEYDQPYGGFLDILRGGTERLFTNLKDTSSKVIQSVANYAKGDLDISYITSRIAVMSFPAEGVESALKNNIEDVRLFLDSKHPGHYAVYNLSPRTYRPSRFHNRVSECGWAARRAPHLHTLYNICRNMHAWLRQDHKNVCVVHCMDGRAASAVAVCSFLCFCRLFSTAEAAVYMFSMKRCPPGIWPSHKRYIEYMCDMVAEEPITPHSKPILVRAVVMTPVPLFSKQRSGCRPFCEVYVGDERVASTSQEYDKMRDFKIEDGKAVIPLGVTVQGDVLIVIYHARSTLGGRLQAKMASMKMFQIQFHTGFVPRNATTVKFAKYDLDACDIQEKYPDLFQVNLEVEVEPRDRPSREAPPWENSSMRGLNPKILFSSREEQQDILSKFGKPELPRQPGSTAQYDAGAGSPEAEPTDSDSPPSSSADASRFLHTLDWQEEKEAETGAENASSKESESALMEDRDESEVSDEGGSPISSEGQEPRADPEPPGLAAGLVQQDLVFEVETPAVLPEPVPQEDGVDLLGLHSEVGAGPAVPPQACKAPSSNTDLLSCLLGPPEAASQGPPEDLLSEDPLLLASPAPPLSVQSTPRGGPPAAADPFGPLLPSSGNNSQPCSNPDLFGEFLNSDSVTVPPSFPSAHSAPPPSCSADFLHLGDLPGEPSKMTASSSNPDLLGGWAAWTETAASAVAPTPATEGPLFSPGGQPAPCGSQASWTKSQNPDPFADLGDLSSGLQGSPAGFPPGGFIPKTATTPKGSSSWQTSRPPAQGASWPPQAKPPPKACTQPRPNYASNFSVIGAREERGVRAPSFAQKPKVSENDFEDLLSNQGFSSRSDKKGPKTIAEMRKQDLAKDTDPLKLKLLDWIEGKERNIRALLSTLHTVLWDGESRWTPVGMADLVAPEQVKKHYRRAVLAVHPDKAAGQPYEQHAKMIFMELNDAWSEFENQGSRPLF
Sequence of Casein kinase I isoform alpha (P48729 2-337 limits assumed): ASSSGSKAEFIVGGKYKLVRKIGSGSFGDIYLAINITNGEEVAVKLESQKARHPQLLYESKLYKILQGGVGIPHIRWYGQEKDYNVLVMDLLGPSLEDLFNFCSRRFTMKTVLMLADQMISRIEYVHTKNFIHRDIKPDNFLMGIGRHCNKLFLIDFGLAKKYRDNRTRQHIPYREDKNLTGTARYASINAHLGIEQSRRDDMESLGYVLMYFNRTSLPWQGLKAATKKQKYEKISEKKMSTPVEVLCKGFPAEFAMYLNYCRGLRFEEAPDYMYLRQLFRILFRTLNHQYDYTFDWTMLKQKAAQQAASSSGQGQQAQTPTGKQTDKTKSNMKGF

The IC50 is the concentration that inhibits the measured activity by half. As a reminder, the inhibition is the drop in the measured response relative to a control, in per cent. Take `CCOc1cc(N2CCC(O)CC2)ccc1Nc1ncc2c(n1)N(C)c1ccccc1C(=O)N2C`: the IC50 in assay [1] was greater than 50 µM. Also, the inhibition in assay [2] was -7.3%; against PKC alpha and beta-2, 14.4%; in assay [4], -8.5%; in [6], 2%; in [7] it was -7.9%; in [9], 13.9%. For the same compound, the Activity in assay [3] was 7.8%; in assay [5], 31%. For the same compound, in assay [8], the inhibition at 10 µM is -18.3%.
